Holding throughout (assay type): functional
The test system of experiment [1] is Candida albicans. The experiment can be described thus: Antifungal activity against Candida albicans ATCC 10231 by broth microdilution method. In a few lines:
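CLSI M27-A2 broth microdilution in RPMI 1640 buffered to pH 7.0 with 0.165 M MOPS. Final inoculum 0.5 x 10^3 to 2.5 x 10^3 cells/ml, incubated 35°C for 48 h. Growth read as OD490 with background subtracted. MIC taken as the lowest drug concentration giving 80% growth reduction versus drug-free control. Run in triplicate.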
(In general: Broth dilution looks for growth in wells or tubes with falling amounts of substance.)

For experiment [2], the system named is Candida albicans. As to the kind of experiment: Antifungal activity against Candida albicans CA1 after 48 hrs by broth microdilution method. To be noted: CA1, 48 h. In a few lines: (§1)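 CLSI M27-A2 broth microdilution of clinical isolates in RPMI 1640 buffered to pH 7.0 with 0.165 M MOPS. Final inoculum 0.5 x 10^3 to 2.5 x 10^3 cells/ml, incubated 35°C for 48 h. Growth read as OD490 with background subtracted. MIC taken as the lowest drug concentration giving 80% growth reduction versus drug-free control. Run in triplicate.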

The subject of experiment [3] is Candida albicans. As to the kind of experiment: Antifungal activity against Candida albicans CA2 after 48 hrs by broth microdilution method. To be noted: CA2, 48 h. In a few lines:
as §1

The test system of experiment [4] is Candida albicans. The experiment can be described thus: Antifungal activity against Candida albicans CA3 after 48 hrs by broth microdilution method. To be noted: CA3, 48 h. In a few lines: as §1
For experiment [5], the system named is Candida albicans. As to the kind of experiment: Antifungal activity against Candida albicans CA4 after 48 hrs by broth microdilution method. To be noted: CA4, 48 h. Summed up:
as §1

In experiment [6] the test system is Candida albicans. As to the kind of experiment: Antifungal activity against Candida albicans CA127 after 48 hrs by broth microdilution method. To be noted: CA127, 48 h. In a few lines:
as §1

Experiment [7] relates to Candida albicans. The experiment can be described thus: Antifungal activity against Candida albicans CA132 after 48 hrs by broth microdilution method. To be noted: CA132, 48 h. Summed up: as §1
Experiment [8] deals with Candida albicans. The experiment can be described thus: Antifungal activity against Candida albicans CA10 after 48 hrs by broth microdilution method. To be noted: CA10, 48 h. In a few lines: as §1
The subject of experiment [9] is Candida albicans. The experiment can be described thus: Antifungal activity against Candida albicans CA135 after 48 hrs by broth microdilution method. To be noted: CA135, 48 h. Summed up:
as §1

Experiment [10] relates to Candida albicans. The experiment can be described thus: Antifungal activity against Candida albicans CA137 after 48 hrs by broth microdilution method. To be noted: CA137, 48 h. Summed up: as §1
Experiment [11] relates to Candida albicans. The experiment can be described thus: Antifungal activity against Candida albicans CA138 after 48 hrs by broth microdilution method. To be noted: CA138, 48 h. In a few lines: as §1

≈ marks a conversion by molar mass, not a printed value.

Turning to `OC(Cn1cncn1)(Cn1cncn1)c1ccc(F)cc1F` [FLUCONAZOLE], the MIC in experiment [1] is 0.5 µg/mL (≈ 1.63 µM); in experiment [2] it was 0.25 µg/mL (≈ 0.816 µM); in [3] it was 0.5 µg/mL (≈ 1.63 µM); in experiment [4], 0.25 µg/mL (≈ 0.816 µM); in experiment [5] it was 1 µg/mL (≈ 3.27 µM); in experiment [6], 1 µg/mL (≈ 3.27 µM). Besides, the MIC stood at 0.5 µg/mL (≈ 1.63 µM) in [7]; 256 µg/mL (≈ 836 µM) in experiment [8]; 128 µg/mL (≈ 418 µM) in experiment [9]; 64 µg/mL (≈ 209 µM) in [10]; 128 µg/mL (≈ 418 µM) in experiment [11].
Consider `CCC(C)n1ncn(-c2ccc(N3CCN(c4ccc(OCC5COC(Cn6cncn6)(c6ccc(Cl)cc6Cl)O5)cc4)CC3)cc2)c1=O` (stereo unspecified) [ITRACONAZOLE], for which the MIC worked out at 0.125 µg/mL (≈ 0.177 µM) in [2]; 0.125 µg/mL (≈ 0.177 µM) in [3]; 0.031 µg/mL (≈ 0.0439 µM) in experiment [4]; 0.031 µg/mL (≈ 0.0439 µM) in experiment [5]; 0.016 µg/mL (≈ 0.0227 µM) in [6]; 0.031 µg/mL (≈ 0.0439 µM) in experiment [7]. The MIC is 128 µg/mL (≈ 181 µM) in experiment [8], 32 µg/mL (≈ 45.3 µM) in experiment [9], 16 µg/mL (≈ 22.7 µM) in experiment [10] and 64 µg/mL (≈ 90.7 µM) in experiment [11].

Usually MIC stands for the least concentration at which growth counts as inhibited.
